Our source for the Activity and inhibition values is ChEMBL document CHEMBL1146234, “Synthesis and biological evaluation of N-pyrazolyl-N'-alkyl/benzyl/phenylureas: a new class of potent inhibitors of interleukin 8-induced neutrophil chemotaxis” (J Med Chem, 2007).

In assay [1] the target is T1, C-X-C chemokine receptor type 2 (Homo sapiens) (UniProt P25025).
T1 sequence (whole entry): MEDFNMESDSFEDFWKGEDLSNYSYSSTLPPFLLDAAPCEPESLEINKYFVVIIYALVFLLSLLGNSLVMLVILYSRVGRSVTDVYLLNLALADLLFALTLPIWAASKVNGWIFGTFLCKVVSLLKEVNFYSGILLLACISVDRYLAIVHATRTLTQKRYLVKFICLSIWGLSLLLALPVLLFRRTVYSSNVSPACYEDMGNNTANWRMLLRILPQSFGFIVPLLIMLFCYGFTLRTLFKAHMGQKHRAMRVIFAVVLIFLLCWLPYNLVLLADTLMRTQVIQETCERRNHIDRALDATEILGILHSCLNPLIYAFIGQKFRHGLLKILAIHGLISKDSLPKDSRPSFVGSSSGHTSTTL
Description: Binding affinity to CXCR2.

In assay [2] the test system is Neutrophil. Kind of assay: Inhibition of fMLP-induced neutrophil chemotaxis after 45 mins by Boyden chamber assay. The note with it: Homo sapiens. It counts as functional, cell-based. In outline:
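Leading-front Boyden assay with donor neutrophils. Cells were preincubated 15 min at room temperature ± compound. Then 4 × 10⁵ cells were placed above a 3 µm cellulose ester filter, with IL8 or fMLP below. After 45 min at 37 °C, filters were hematoxylin-stained and the leading-front distance was read at ×400, 5 fields per filter, in duplicate. Net migration = stimulated minus spontaneous. IC₅₀ came from nonlinear regression, ≥3 experiments.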

The species named for assay [3] is Homo sapiens. Kind of assay: Inhibition of pyk2 60-70Kda region in human neutrophils assessed as reduction of IL8 stimulated tyrosin phosphorylation at 0.05 uM after 30 mins. The essentials:
(§1)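 Neutrophils (2.5 × 10⁷ cells/mL) were treated with 10⁻³ M diisopropylfluorophosphate for 30 min at room temperature. They were then incubated 30 min ± compound and stimulated with 10⁻⁷ M IL8 for 0.5 min. Samples were boiled in SDS buffer and run on 7.5-20% SDS-PAGE, then blotted to nitrocellulose. Blots were probed overnight at 4 °C with anti-phosphotyrosine mAb 4G10 and detected by ECL. Ponceau S staining confirmed equal loading.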

The species entered for assay [4] is Homo sapiens. Description: Inhibition of pyk2 50Kda region in human neutrophils assessed as reduction of IL8 stimulated tyrosin phosphorylation at 0.05 uM after 30 mins. In outline: as §1
In assay [5] the target is RAC-alpha serine/threonine-protein kinase (Homo sapiens) (UniProt P31749). Kind of assay: Inhibition of IL8-induced Akt phosphorylation in human neutrophils at 0.05 uM. In outline:
(§2)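 Purified human neutrophils (1 × 10⁷ cells/mL) were pretreated 30 min with compound, then exposed to 10 nM IL8 or none for 5 min at 37 °C. Cells were lysed in NP40 buffer, and protein was quantified by BCA. Then […] protein per lane was run on 12% SDS-PAGE, blotted to nitrocellulose, and probed overnight at 4 °C with anti-phospho-Akt mAb. Detection was by ECL.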

The target of assay [6] is Tyrosine-protein kinase Fgr (Homo sapiens) (UniProt P09769). Description: Binding affinity to Fgr.
Chain of Tyrosine-protein kinase Fgr (Homo sapiens) (P09769 2-529 limits assumed): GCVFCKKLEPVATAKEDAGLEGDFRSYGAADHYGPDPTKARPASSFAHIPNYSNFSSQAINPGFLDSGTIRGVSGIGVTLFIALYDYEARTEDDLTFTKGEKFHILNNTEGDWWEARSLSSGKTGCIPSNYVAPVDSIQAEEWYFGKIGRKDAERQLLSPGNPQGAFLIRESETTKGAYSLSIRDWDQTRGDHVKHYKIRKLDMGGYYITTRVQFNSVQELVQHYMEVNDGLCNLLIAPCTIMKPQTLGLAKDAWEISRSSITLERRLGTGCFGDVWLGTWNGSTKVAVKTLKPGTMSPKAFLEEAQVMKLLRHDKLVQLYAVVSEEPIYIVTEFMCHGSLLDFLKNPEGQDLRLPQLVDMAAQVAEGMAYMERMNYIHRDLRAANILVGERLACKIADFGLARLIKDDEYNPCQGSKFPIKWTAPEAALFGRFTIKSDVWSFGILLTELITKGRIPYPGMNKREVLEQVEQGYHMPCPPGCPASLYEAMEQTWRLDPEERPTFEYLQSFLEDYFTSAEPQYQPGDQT
The target of assay [7] is Mitogen-activated protein kinase 11 (Homo sapiens) (UniProt Q15759). Description: Binding affinity to p38beta2.
Chain of Mitogen-activated protein kinase 11 (Homo sapiens) (Q15759 whole entry): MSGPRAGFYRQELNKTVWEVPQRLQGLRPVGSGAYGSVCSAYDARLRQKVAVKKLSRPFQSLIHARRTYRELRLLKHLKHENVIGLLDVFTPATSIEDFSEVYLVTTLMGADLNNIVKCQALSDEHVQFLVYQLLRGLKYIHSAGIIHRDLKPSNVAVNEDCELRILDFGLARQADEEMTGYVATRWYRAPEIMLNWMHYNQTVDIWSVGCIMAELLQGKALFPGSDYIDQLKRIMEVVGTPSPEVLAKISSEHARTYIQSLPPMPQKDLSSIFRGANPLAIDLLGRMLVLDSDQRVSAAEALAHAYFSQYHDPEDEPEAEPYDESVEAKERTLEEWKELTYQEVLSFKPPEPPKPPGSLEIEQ
Assay [8] addresses T2, Mitogen-activated protein kinase 12 (Homo sapiens) (UniProt P53778).
T2 sequence (whole entry): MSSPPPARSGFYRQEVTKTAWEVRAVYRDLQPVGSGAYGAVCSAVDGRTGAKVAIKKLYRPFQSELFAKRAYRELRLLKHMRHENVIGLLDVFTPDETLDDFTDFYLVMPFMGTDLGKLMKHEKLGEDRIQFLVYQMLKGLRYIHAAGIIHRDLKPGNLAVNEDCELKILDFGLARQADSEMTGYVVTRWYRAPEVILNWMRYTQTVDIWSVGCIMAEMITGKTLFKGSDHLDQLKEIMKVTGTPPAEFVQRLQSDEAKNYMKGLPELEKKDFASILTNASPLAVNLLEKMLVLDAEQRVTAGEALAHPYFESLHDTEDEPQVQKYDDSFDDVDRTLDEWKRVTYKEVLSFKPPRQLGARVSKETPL
Description: Binding affinity to p38-gamma.

The target in assay [9] is Mitogen-activated protein kinase 3 (Homo sapiens) (UniProt P27361). Kind of assay: Binding affinity to ERK1.
Chain of Mitogen-activated protein kinase 3 (Homo sapiens) (P27361 whole entry): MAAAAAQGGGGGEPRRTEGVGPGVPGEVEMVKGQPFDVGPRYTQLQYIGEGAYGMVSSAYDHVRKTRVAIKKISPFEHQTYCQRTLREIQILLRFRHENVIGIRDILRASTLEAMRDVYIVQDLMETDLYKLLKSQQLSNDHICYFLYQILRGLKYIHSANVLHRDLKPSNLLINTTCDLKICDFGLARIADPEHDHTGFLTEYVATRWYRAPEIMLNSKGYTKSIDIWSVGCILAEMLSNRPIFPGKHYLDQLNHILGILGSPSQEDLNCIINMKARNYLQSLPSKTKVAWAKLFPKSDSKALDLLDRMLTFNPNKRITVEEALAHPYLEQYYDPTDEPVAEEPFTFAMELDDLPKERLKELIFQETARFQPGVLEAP
Assay [10] is filed under the species Homo sapiens. Description: Inhibition of pyk2 60-70Kda region in human neutrophils assessed as reduction of IL8 stimulated tyrosin phosphorylation at 0.06 uM after 30 mins. The essentials:
as §1

The species entered for assay [11] is Homo sapiens. Kind of assay: Inhibition of pyk2 50Kda region in human neutrophils assessed as reduction of IL8 stimulated tyrosin phosphorylation at 0.06 uM after 30 mins. The essentials: as §1
Assay [12] deals with RAC-alpha serine/threonine-protein kinase (Homo sapiens) (UniProt P31749). Kind of assay: Inhibition of IL8-induced Akt phosphorylation in human neutrophils at 0.06 uM. The essentials: as §2
Chain of RAC-alpha serine/threonine-protein kinase (Homo sapiens) (P31749 whole entry): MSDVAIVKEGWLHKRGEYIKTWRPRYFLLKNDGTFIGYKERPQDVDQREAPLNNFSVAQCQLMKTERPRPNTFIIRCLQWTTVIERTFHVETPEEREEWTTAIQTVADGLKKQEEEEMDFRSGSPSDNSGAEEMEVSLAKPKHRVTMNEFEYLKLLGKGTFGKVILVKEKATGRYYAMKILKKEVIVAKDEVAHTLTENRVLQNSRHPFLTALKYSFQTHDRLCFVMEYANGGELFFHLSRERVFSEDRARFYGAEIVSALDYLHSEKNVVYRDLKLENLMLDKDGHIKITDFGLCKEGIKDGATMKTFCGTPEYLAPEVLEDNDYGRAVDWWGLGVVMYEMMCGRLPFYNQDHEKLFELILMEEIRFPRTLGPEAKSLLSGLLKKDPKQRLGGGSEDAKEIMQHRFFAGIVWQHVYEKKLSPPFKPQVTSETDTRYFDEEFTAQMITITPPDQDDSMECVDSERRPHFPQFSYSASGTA
For assay [13], the species on record is Homo sapiens. Description: Inhibition of pyk2 60-70Kda region in human neutrophils assessed as reduction of IL8 stimulated tyrosin phosphorylation at 0.01 uM after 30 mins. In outline: as §1
The species named for assay [14] is Homo sapiens. Description: Inhibition of pyk2 50Kda region in human neutrophils assessed as reduction of IL8 stimulated tyrosin phosphorylation at 0.01 uM after 30 mins. In outline: as §1
Assay [15] concerns the target RAC-alpha serine/threonine-protein kinase (Homo sapiens) (UniProt P31749). Kind of assay: Inhibition of IL8-induced Akt phosphorylation in human neutrophils at 0.01 uM. In outline: as §2

Active and inactive are the calls of the source. No cut-off for these calls is given here.

As a reminder, the inhibition is the relative decrease from the control value, in per cent. Regarding `CCOC(=O)c1cnn(CC(O)c2ccccc2)c1NC(=O)Nc1ccccc1` (configuration not stated), the outcome in assay [1], in assay [2], in [5], in assay [6], in [7] and in assay [8] was inactive. Moreover, in [9], the result was inactive. The inhibition in assay [3] was determined as 81%; in assay [4], 71%.
Consider `CCOC(=O)c1cnn(CC(O)c2ccccc2)c1NC(=O)NC(C)C` (configuration not stated), for which the outcome in assay [1], in [2], in assay [12], in assay [6], in assay [7] and in assay [8] was inactive. Moreover, the result in [9] was inactive. The inhibition was 53% in assay [10] and 20% in assay [11].
With `CCOC(=O)c1cnn(CC(O)c2ccccc2)c1NC(=O)NCc1ccccc1` (configuration not stated), the outcome in assay [1], in assay [2], in [15], in assay [6], in assay [7] and in assay [8] was inactive. Also, in assay [9], the outcome was inactive. Besides, the figures for the inhibition in assay [13] and in [14] were 63% and 70%, respectively.
